Results reported in ChEMBL document CHEMBL1221297, “Design, synthesis, and in vitro antiprotozoal, antimycobacterial activities of N-{2-[(7-chloroquinolin-4-yl)amino]ethyl}ureas” (Bioorg Med Chem, 2010).
Values after ≈ are worked out from the molar mass of the structure shown.

Legend:
[1] = system: Mycobacterium tuberculosis; assay: Antimicrobial activity against Mycobacterium tuberculosis H37Rv ATTC 27294 by microplate alamar blue assay; format: functional, organism-based
In short: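 Inoculum from a log-phase culture adjusted to McFarland 1, then diluted 1:50 in Middlebrook 7H9 broth to 6 × 10⁶ CFU/mL and prepared just before inoculation. Compounds tested from […]. Ethambutol served as positive internal standard. MIC read by Alamar Blue. Done in triplicate.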

Entamoeba histolytica = assay: Antimicrobial activity against Entamoeba histolytica HM-1:IMSS after 48 hrs; format: functional, organism-based
In short: (§1)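 Trophozoites (4 × 10⁴) exposed 48 h at 37 °C to increasing compound concentrations; DMSO-medium negative control. Then washed and subcultured 48 h in fresh drug-free medium before counting. IC50 by probit analysis; triplicate, repeated at least twice. Giardia grown in modified TYI-S-33 with 10% calf serum and bovine bile. Trichomonas and Entamoeba grown in TYI-S-33 with 10% bovine serum.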

Giardia intestinalis = assay: Antimicrobial activity against Giardia intestinalis IMSS:0696:1 after 48 hrs; format: functional, organism-based; settings: Giardia duodenalis, IMSS:0696:1, 48 h; in short: as §1
Trypanosoma cruzi = assay: Antimicrobial activity against epimastigotes form of Trypanosoma cruzi MHOM/MX/1994/Ninoa after 72 hrs; format: functional, organism-based
In short: (§2)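 Parasites grown at 26 °C in Schneider's drosophila medium with 10% FBS and penicillin. 10,000 L. mexicana promastigotes or 20,000 T. cruzi epimastigotes per well, at 10, 5, 2.5 and 1.25 µg/mL. Untreated parasite cultures included. 72 h at 26 °C, then parasites counted directly in a Neubauer chamber. IC50 by probit analysis.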

Leishmania mexicana = assay: Antimicrobial activity against promastigotes form of Leishmania mexicana MHOM/MX/ISETGS after 72 hrs; format: functional, organism-based; in short: as §2
Trichomonas vaginalis = assay: Antimicrobial activity against Trichomonas vaginalis GT3 after 48 hrs; format: functional, organism-based; settings: GT3, 48 h; in short: as §1
[2] = Cytotoxicity against african green monkey Vero cells after 72 hrs by MTT assay; format: cell-based; settings: chlorocebus sabaeus
In short: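 VERO cells (1.5 × 10⁴) grown in DMEM with 10% FBS at 37 °C, 5% CO₂. Seeded and grown 24–48 h, then treated at >80% confluence with 6.25–100 µg/mL (DMSO ≤0.05%) for 72 h. MTT added for 4 h at 37 °C. Formazan dissolved in acidified isopropanol and read at OD 540 nm. CC50 from triplicates.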

[3] = Selectivity index, ratio of CC50 for african green monkey Vero cells to IC50 for Giardia intestinalis IMSS:0696:1; format: functional
In short: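 SI computed as CC50 in VERO cells divided by IC50 against the parasite.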

CC[C@@H](CO)NCCN[C@@H](CC)CO [ETHAMBUTOL]
IC50 [1]: 4 µg/mL (≈ 19.6 µM)

CCOc1ccc(NC(=O)NCCNc2ccnc3cc(Cl)ccc23)cc1
IC50 (Entamoeba histolytica): 5.93 µM | IC50 (Giardia intestinalis): 0.339 µM | IC50 (Trypanosoma cruzi): 50 µM | IC50 (Leishmania mexicana): 50 µM | IC50 (Trichomonas vaginalis): 30.1 µM | IC50 [1]: 8 µg/mL (≈ 20.8 µM)

NCCNc1ccnc2cc(Cl)ccc12
IC50 (Entamoeba histolytica): 14.6 µM | IC50 (Giardia intestinalis): 1.25 µM | IC50 (Trypanosoma cruzi): > 50 µM | IC50 (Leishmania mexicana): > 50 µM | IC50 (Trichomonas vaginalis): 23 µM | IC50 [1]: 8 µg/mL (≈ 36.1 µM)

O=C(NCCNc1ccnc2cc(Cl)ccc12)Nc1ccc(Cl)cc1
IC50 (Entamoeba histolytica): 6.87 µM | IC50 (Giardia intestinalis): 0.267 µM | IC50 (Trypanosoma cruzi): 50 µM | IC50 (Leishmania mexicana): 50 µM | IC50 (Trichomonas vaginalis): 9.59 µM | IC50 [1]: 4 µg/mL (≈ 10.7 µM)

O=C(NCCNc1ccnc2cc(Cl)ccc12)Nc1ccccc1
IC50 (Entamoeba histolytica): 5.37 µM | IC50 (Giardia intestinalis): 1.17 µM | IC50 (Trypanosoma cruzi): > 50 µM | IC50 (Leishmania mexicana): > 50 µM | IC50 (Trichomonas vaginalis): 46 µM | IC50 [1]: 8 µg/mL (≈ 23.5 µM)

CCN(CC)CCCC(C)Nc1ccnc2cc(Cl)ccc12 (stereo unspecified) [CHLOROQUINE]
IC50 (Entamoeba histolytica): 9.58 µM | IC50 (Giardia intestinalis): 0.401 µM | IC50 (Trypanosoma cruzi): > 50 µM | IC50 (Leishmania mexicana): > 50 µM | IC50 (Trichomonas vaginalis): 30 µM | IC50 [1]: > 8 µg/mL

COc1ccc(NC(=O)NCCNc2ccnc3cc(Cl)ccc23)cc1
IC50 (Entamoeba histolytica): 10.7 µM | IC50 (Giardia intestinalis): 0.595 µM | IC50 (Trypanosoma cruzi): > 50 µM | IC50 (Leishmania mexicana): > 50 µM | IC50 (Trichomonas vaginalis): 21.7 µM | IC50 [1]: 8 µg/mL (≈ 21.6 µM)

O=C(NCCNc1ccnc2cc(Cl)ccc12)Nc1ccc(F)cc1
IC50 (Entamoeba histolytica): 17.7 µM | IC50 (Giardia intestinalis): 0.927 µM | IC50 (Trypanosoma cruzi): > 50 µM | IC50 (Leishmania mexicana): > 50 µM | IC50 (Trichomonas vaginalis): 23.2 µM | IC50 [1]: 8 µg/mL (≈ 22.3 µM)

CCCCOc1ccc(NC(=O)NCCNc2ccnc3cc(Cl)ccc23)cc1
IC50 (Entamoeba histolytica): 3.64 µM | IC50 (Giardia intestinalis): 0.008 µM | IC50 (Trypanosoma cruzi): 50 µM | CC50 at 72 h [2]: 5 µM | IC50 (Leishmania mexicana): 9.9 µM | IC50 (Trichomonas vaginalis): 8.44 µM | Ratio CC50/IC50 [3]: 625 | IC50 [1]: 2 µg/mL (≈ 4.84 µM)

O=C(NCCNc1ccnc2cc(Cl)ccc12)NC1CCCCC1
IC50 (Entamoeba histolytica): 6.93 µM | IC50 (Giardia intestinalis): 1.65 µM | IC50 (Trypanosoma cruzi): > 50 µM | IC50 (Leishmania mexicana): > 50 µM | IC50 (Trichomonas vaginalis): 66.7 µM | IC50 [1]: 8 µg/mL (≈ 23.1 µM)

CC(C)CCOc1ccc(NC(=S)Nc2ccc(OCCC(C)C)cc2)cc1 [TIOCARLIDE]
IC50 [1]: 4 µg/mL (≈ 9.99 µM)

O=C(Cn1ccnc1[N+](=O)[O-])NCc1ccccc1 [BENZNIDAZOLE]
IC50 (Trypanosoma cruzi): 34.4 µM

N=C(N)c1ccc(OCCCCCOc2ccc(C(=N)N)cc2)cc1 [PENTAMIDINE]
IC50 (Leishmania mexicana): 13.3 µM

O=C(NCCNc1ccnc2cc(Cl)ccc12)Nc1ccc([N+](=O)[O-])cc1
IC50 (Entamoeba histolytica): 10.6 µM | IC50 (Giardia intestinalis): 1.75 µM | IC50 (Trypanosoma cruzi): 50 µM | IC50 (Leishmania mexicana): 50 µM | IC50 (Trichomonas vaginalis): 12 µM | IC50 [1]: 8 µg/mL (≈ 20.7 µM)
